# Laboratory results as given in ChEMBL document CHEMBL4014308, “Amphiphilic Tobramycin-Lysine Conjugates Sensitize Multidrug Resistant Gram-Negative Bacteria to Rifampicin and Minocycline” (J Med Chem, 2017).
# Activity calls are given as the source filed them. The rule behind the calls is not given here.
# Tests used:
# Pseudomonas aeruginosa [1] = experiment: Potentiation of erythromycin-induced antibacterial activity against Pseudomonas aeruginosa PAO1 at 4 ug/ml after 18 hrs by checkerboard assay; format: functional
# Method in brief: (§1)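 Checkerboard in Mueller-Hinton broth: antibiotic serially diluted along one axis and adjuvant along the other (10 × 7 matrix). Inoculum from a 0.5 McFarland saline suspension diluted 1:50 in MHB; 18 h at 37 °C, then plate read. MIC is the lowest concentration with no growth. FIC of each agent is its concentration in a no-growth well divided by its MIC alone; FIC index is the sum of both. FIC index ≤0.5 counts as synergy.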
# Pseudomonas aeruginosa [2] = experiment: Synergistic antibacterial activity against Pseudomonas aeruginosa PAO1 after 18 hrs in presence of colistin by checkerboard assay; format: functional; conditions: PAO1, 18 h
# Method in brief: (§2)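 Checkerboard in MHB: antibiotic diluted along one axis and adjuvant along the other (10 × 7 matrix). Inoculum was a 1:50 dilution in MHB of a 0.5 McFarland saline suspension; incubated 18 h at 37 °C. Each FIC = concentration in the no-growth well divided by the MIC alone; FIC index = sum of both FICs. ≤0.5 synergy, 0.5–4 no interaction, ≥4 antagonism.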
# Pseudomonas aeruginosa [3] = experiment: Potentiation of chloramphenicol-induced antibacterial activity against Pseudomonas aeruginosa PAO1 at 4 ug/ml after 18 hrs by checkerboard assay; format: functional; method in brief: as §1
# Pseudomonas aeruginosa [4] = experiment: Potentiation of rifampicin-induced antibacterial activity against multidrug/extremely drug-resistant/colistin-resistant Pseudomonas aeruginosa isolate 91433 at 4 ug/ml after 18 hrs by checkerboard assay; format: functional; method in brief: as §1
# Pseudomonas aeruginosa [5] = experiment: Synergistic antibacterial activity against Pseudomonas aeruginosa PAO1 after 18 hrs in presence of vancomycin by checkerboard assay; format: functional; conditions: PAO1, 18 h; method in brief: as §2
# Acinetobacter baumannii [6] = experiment: Antibacterial activity against multidrug-resistant Acinetobacter baumannii AB031 after 18 hrs by microtiter dilution assay; format: functional; conditions: AB031, 18 h
# Method in brief: (§3)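 Broth microdilution following CLSI guidelines. An overnight culture was adjusted to 0.5 McFarland in saline, then diluted 1:50 in Mueller-Hinton broth. This inoculum was added in equal volume to 2-fold serial dilutions of agent in MHB and incubated 18 h at 37 °C. MIC was the lowest concentration with no visible growth.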
# Pseudomonas aeruginosa [7] = experiment: Bactericidal activity against Pseudomonas aeruginosa PAO1 at 4 times antibacterial MIC after 10 mins; format: functional
# Method in brief: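 Time-kill with P. aeruginosa PAO1. A 0.5 McFarland suspension was diluted 1:50 in LB broth and exposed to agent in PBS (pH 7.2) at 1/2×, 1×, 2× or 4× MIC at 37 °C for 6 h. Samples at 0, 10, 30, 60, 90, 120, 240 and 360 min were serially diluted in PBS, plated on LB agar, and colonies counted after 20 h at 37 °C.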
# Pseudomonas aeruginosa [8] = experiment: Synergistic antibacterial activity against Pseudomonas aeruginosa PAO1 after 18 hrs in presence of ceftazidime by checkerboard assay; format: functional; conditions: PAO1, 18 h; method in brief: as §2
# Acinetobacter baumannii [9] = experiment: Antibacterial activity against multidrug-resistant Acinetobacter baumannii 110193 after 18 hrs by microtiter dilution assay; format: functional; conditions: Acinetobacter baumannii, 110193, 18 h; method in brief: as §3
# Pseudomonas aeruginosa [10] = experiment: Potentiation of moxifloxacin-induced antibacterial activity against Pseudomonas aeruginosa PAO1 at 4 ug/ml after 18 hrs by checkerboard assay; format: functional; method in brief: as §1
# Pseudomonas aeruginosa [11] = experiment: Antibacterial activity against Pseudomonas aeruginosa ATCC 27853 after 18 hrs by microtiter dilution assay; format: functional; conditions: ATCC 27853, 18 h
# Method in brief: (§4)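 Broth microdilution per CLSI. Overnight culture adjusted to 0.5 McFarland in saline, diluted 1:50 in Mueller-Hinton broth, and added to an equal volume of 2-fold serial compound dilutions in MHB. Incubated 18 h at 37 °C. MIC taken as the lowest concentration with no visible growth.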
# Streptococcus pneumoniae = experiment: Antibacterial activity against Streptococcus pneumoniae ATCC 49619 after 18 hrs by microtiter dilution assay; format: functional; conditions: ATCC 49619, 18 h; method in brief: as §4
# Pseudomonas aeruginosa [12] = experiment: Antibacterial activity against multidrug/extremely drug-resistant/colistin-susceptible Pseudomonas aeruginosa isolate P264-104354 after 18 hrs by microtiter dilution assay; format: functional; conditions: isolate P264-104354, 18 h; method in brief: as §3
# Enterobacter cloacae = experiment: Potentiation of rifampicin-induced antibacterial activity against multidrug-resistant Enterobacter cloacae 117029 at 4 ug/ml after 18 hrs by checkerboard assay; format: functional; method in brief: as §1
# Pseudomonas aeruginosa [13] = experiment: Potentiation of minocycline-induced antibacterial activity against multidrug/extremely drug-resistant/colistin-susceptible Pseudomonas aeruginosa isolate P262-101856 at 4 ug/ml after 18 hrs by checkerboard assay; format: functional; method in brief: as §1
# [14] = Ratio of cytotoxic concentration against human JIMT1 cells to synergistic concentration for Pseudomonas aeruginosa PAO1 in presence of rifampicin
# Pseudomonas aeruginosa [15] = experiment: Antibacterial activity against multidrug/extremely drug-resistant/colistin-susceptible Pseudomonas aeruginosa isolate P259-96918 after 18 hrs by microtiter dilution assay; format: functional; conditions: isolate P259-96918, 18 h; method in brief: as §3
# Acinetobacter baumannii [16] = experiment: Synergistic antibacterial activity against multidrug-resistant Acinetobacter baumannii AB027 after 18 hrs in presence of rifampicin by checkerboard assay; format: functional; conditions: AB027, 18 h
# Method in brief: (§5)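 Checkerboard in MHB with a 10 × 7 matrix: antibiotic serially diluted along one axis, adjuvant along the other. Inoculum was a 1:50 dilution of a 0.5 McFarland suspension, incubated 18 h at 37 °C and read on a plate reader. Each FIC is the concentration in a no-growth well divided by the MIC alone; FIC index is their sum, with ≤0.5 taken as synergy.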
# Acinetobacter baumannii [17] = experiment: Synergistic antibacterial activity against multidrug-resistant Acinetobacter baumannii AB031 after 18 hrs in presence of minocycline by checkerboard assay; format: functional; conditions: AB031, 18 h; method in brief: as §5
# Pseudomonas aeruginosa [18] = experiment: Potentiation of rifampicin-induced antibacterial activity against multidrug/extremely drug-resistant/colistin-susceptible Pseudomonas aeruginosa isolate 100036 at 4 ug/ml after 18 hrs by checkerboard assay; format: functional; method in brief: as §1
# Pseudomonas aeruginosa [19] = experiment: Synergistic antibacterial activity against Pseudomonas aeruginosa PAO1 after 18 hrs in presence of moxifloxacin by checkerboard assay; format: functional; conditions: PAO1, 18 h; method in brief: as §2
# Pseudomonas aeruginosa [20] = experiment: Potentiation of trimethoprim-induced antibacterial activity against Pseudomonas aeruginosa PAO1 at 4 ug/ml after 18 hrs by checkerboard assay; format: functional
# Method in brief: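 Checkerboard broth microdilution in MHB: antibiotic serially diluted along one axis, adjuvant along the other (10 × 7 matrix). Inoculum from 0.5 McFarland saline suspension diluted 1:50 in MHB; 18 h at 37 °C. MIC taken as lowest concentration with no growth. FIC per agent = combination MIC/MIC alone; FIC index = sum (≤0.5 synergy).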
# Pseudomonas aeruginosa [21] = experiment: Induction of outer membrane permeabilization in Pseudomonas aeruginosa PAO1 at 32 ug/ml after 30 mins by CFDASE staining based fluorescence assay; format: functional
# Method in brief: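 Log-phase PAO1 washed in PBS, brought to OD600 0.5 and loaded with 100 µM CFDASE for 30 min at 37 °C, then washed. Cells were exposed to agent for 30 min at 37 °C and supernatant fluorescence read at 488/520 nm. Untreated cells were subtracted; 1% Triton X-100 served as positive control.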
# Pseudomonas aeruginosa [22] = experiment: Potentiation of minocycline-induced antibacterial activity against multidrug/extremely drug-resistant/colistin-susceptible Pseudomonas aeruginosa isolate P262-101856 assessed as fold reduction in minocycline MIC at 4 ug/ml after 18 hrs by checkerboard assay relative to control; format: functional
# Method in brief: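 Checkerboard in Mueller-Hinton broth, 10 × 7 matrix, with the adjuvant held at 4 µg/mL. Inoculum from a 0.5 McFarland suspension diluted 1:50; 18 h at 37 °C. Antibiotic MIC (lowest concentration with no growth) with adjuvant is compared with the antibiotic MIC alone, giving a fold reduction.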
structure (smiles),measurement,setting,value
Cl.Cl.Cl.Cl.Cl.Cl.Cl.NCCCC[C@H](N)C(=O)N(CCCCCCCCCCCCO[C@@H]1[C@@H](O[C@H]2O[C@H](CO)[C@@H](O)[C@H](N)[C@H]2O)[C@H](N)C[C@H](N)[C@H]1O[C@H]1O[C@H](CN)[C@@H](O)C[C@H]1N)Cc1c2ccccc2c(Cl)c2ccccc12,fractional inhibitory concentration index (FICI),Pseudomonas aeruginosa [1],0.156
same,MIC,Pseudomonas aeruginosa [2],1 µg/mL
same,fractional inhibitory concentration index (FICI),Pseudomonas aeruginosa [3],0.156
same,fractional inhibitory concentration index (FICI),Pseudomonas aeruginosa [4],0.5
same,MIC,Pseudomonas aeruginosa [5],4 µg/mL
same,MIC,Acinetobacter baumannii [6],16 to 32 µg/mL
same,Activity,Pseudomonas aeruginosa [7],Active
same,MIC,Pseudomonas aeruginosa [8],2 µg/mL
same,MIC,Acinetobacter baumannii [9],16 µg/mL
same,fractional inhibitory concentration index (FICI),Pseudomonas aeruginosa [10],0.313
same,MIC,Pseudomonas aeruginosa [11],32 µg/mL
same,MIC,Streptococcus pneumoniae,32 µg/mL
same,MIC,Pseudomonas aeruginosa [12],32 µg/mL
same,fractional inhibitory concentration index (FICI),Enterobacter cloacae,0.02
same,fractional inhibitory concentration index (FICI),Pseudomonas aeruginosa [13],0.133
same,Ratio,[14],6
same,MIC,Pseudomonas aeruginosa [15],64 µg/mL
same,MIC,Acinetobacter baumannii [16],8 µg/mL
same,MIC,Acinetobacter baumannii [17],2 µg/mL
same,fractional inhibitory concentration index (FICI),Pseudomonas aeruginosa [18],0.079
same,MIC,Pseudomonas aeruginosa [19],2 µg/mL
same,fractional inhibitory concentration index (FICI),Pseudomonas aeruginosa [20],0.126
same,Activity,Pseudomonas aeruginosa [21],Active
same,fold change (FC),Pseudomonas aeruginosa [22],128
